Measured values taken from ChEMBL document CHEMBL6134793, “Synthesis and structure-activity study of the antimicrobial lipopeptide brevibacillin” (RSC Med Chem, 2024).
In brackets after ≈: the same amount, converted by molar mass.

Assays:
Staphylococcus aureus [1] = assay: Antimicrobial activity against Staphylococcus aureus ATCC 6538 assessed as diameter of growth inhibition at 128 ug/ml by radial diffusion assay; type: functional; conditions: dose 128 µg/ml
Method in brief: (§1)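 Agar well diffusion. Overnight cultures inoculated at 1% into 0.75% soft agar (TSB for S. aureus, LB for P. aeruginosa). Each well received 80 μL of peptide at 128 μg mL−1 in water with 10% DMSO; 10% DMSO served as negative control. Inhibition zone diameter scored after strain-specific incubation.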

Pseudomonas aeruginosa [2] = assay: Antimicrobial activity against Pseudomonas aeruginosa ATCC […] assessed as diameter of growth inhibition at 128 ug/ml by radial diffusion assay; type: functional; conditions: dose 128 µg/ml; method in brief: as §1
[3] = Hemolytic activity in human erythrocytes at 128 ug/ml measured after 1 hr by absorbance based assay relative to control; type: toxicity, cell-based, Erythrocyte; conditions: at 128 µg/mL, read-out: Activity
Method in brief: (§2)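 Washed human donor erythrocytes at 1% hematocrit in PBS pH 7.4 exposed to twofold peptide dilutions (final 2–256 μg mL−1, up to 1% DMSO) for 1 h at 37 °C. After centrifugation, supernatant A405 read. % hemolysis relative to PBS (0%) and 1% Triton X-100 (100%). Triplicate; mean ± SEM.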

[4] = Cytotoxicity against human Caco-2 cells assessed as inhibition of cell viability incubated for 48 hrs by Cell Titer GLO assay; type: toxicity, cell-based
Method in brief: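 Caco-2 cells in DMEM with 10% FCS, seeded 25 000 per well, adhered overnight, then given peptide at 2–256 μg mL−1 in complete medium for 48 h at 37 °C, 5% CO2. Controls: cisplatin 125 μM; 0.1% DMSO medium. Viability by ATP luminescence (CellTiter-Glo) versus untreated cells; IC50 from dose–response; mean ± SEM of at least three independent experiments.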

Pseudomonas aeruginosa [5] = assay: Antimicrobial activity against Pseudomonas aeruginosa ATCC […] assessed as growth inhibition by microdilution assay; type: functional
Method in brief: (§3)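 Twofold serial microdilution of peptide (stocks 2 mg mL−1, diluted to 512 μg mL−1 in water with 10% DMSO) in strain medium, about 1 × 10^4 cfu per well. Media: TSB 20 h 37 °C (S. aureus, L. monocytogenes, B. subtilis, E. faecalis); LB 20 h 37 °C (P. aeruginosa, S. enterica, E. coli); Brucella 48 h 37 °C (C. coli). A595 read; MIC = lowest concentration with no visible growth; triplicate.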

[6] = Antimicrobial activity against Salmonella enterica serovar Newport ATCC 6962 assessed as growth inhibition by microdilution assay; type: functional, Salmonella enterica subsp. enterica serovar Newport; method in brief: as §3
Enterococcus faecalis = assay: Antimicrobial activity against Enterococcus faecalis ATCC 29212 assessed as growth inhibition by microdilution assay; type: functional; method in brief: as §3
Bacillus subtilis = assay: Antimicrobial activity against Bacillus subtilis ATCC 23957 assessed as growth inhibition by microdilution assay; type: functional; method in brief: as §3
Staphylococcus aureus [7] = assay: Antimicrobial activity against Staphylococcus aureus ATCC 6538 assessed as growth inhibition by microdilution assay; type: functional; method in brief: as §3
Listeria monocytogenes = assay: Antimicrobial activity against Listeria monocytogenes ATCC 19111 assessed as growth inhibition by microdilution assay; type: functional; method in brief: as §3
Escherichia coli = assay: Antimicrobial activity against Escherichia coli ATCC 25922 assessed as growth inhibition by microdilution assay; type: functional; method in brief: as §3
Clostridium perfringens = assay: Antimicrobial activity against Clostridium perfringens ATCC 3628 assessed as growth inhibition by microdilution assay; type: functional
Method in brief: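 Broth microdilution: twofold serial peptide dilutions in reinforced clostridial medium (RCM), seeded with about 1 × 10^4 cfu per well, incubated 20 h at 37 °C. Working solution 512 μg mL−1 made from a 2 mg mL−1 stock in water with 10% DMSO. Growth read as absorbance at 595 nm. MIC taken as the lowest concentration giving complete inhibition of visible growth; run in triplicate.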

Campylobacter coli = assay: Antimicrobial activity against Campylobacter coli ATCC 33559 assessed as growth inhibition by microdilution assay; type: functional; method in brief: as §3
[8] = Hemolytic activity in human erythrocytes at 256 ug/ml measured after 1 hr by absorbance based assay relative to control; type: toxicity, cell-based, Erythrocyte; conditions: at 256 µg/mL, read-out: Activity; method in brief: as §2

Row | SMILES | Activity (Staphylococcus aureus [1]) [mm] | Activity (Pseudomonas aeruginosa [2]) [mm] | hemolysis at 1 h, 128 ug/ml [3] [%] | IC50 at 48 h [4] [µg/mL] | MIC (Pseudomonas aeruginosa [5]) [µg/mL] | MIC [6] [µg/mL] | MIC (Enterococcus faecalis) [µg/mL] | MIC (Bacillus subtilis) [µg/mL] | MIC (Staphylococcus aureus [7]) [µg/mL] | MIC (Listeria monocytogenes) [µg/mL] | MIC (Escherichia coli) [µg/mL] | MIC (Clostridium perfringens) [µg/mL] | MIC (Campylobacter coli) [µg/mL] | hemolysis at 1 h, 256 ug/ml [8] [%]
1 | CC[C@H](C)[C@H](O)C(=O)N[C@@H](CO)C(=O)N[C@@H](CC(C)C)C(=O)N[C@H](CCCN)C(=O)N[C@H](C(=O)N[C@H](C(=O)N[C@H](C(=O)N[C@H](CCCCN)C(=O)N[C@H](C(=O)N[C@H](C(=O)N[C@@H](CCCCN)C(=O)N[C@H](Cc1ccc(O)cc1)C(=O)N[C@@H](CC(C)C)C(=O)N[C@H](CO)C(C)C)C(C)C)C(C)C)C(C)C)[C@@H](C)CC)[C@@H](C)CC | 11 | 12 | 1.2 | 42.2 (≈ 26.6 µM) | 4 | > 128 | > 128 | 2 | 8 | 1 | 32 | 8 | 32 | 4.9
2 | CC[C@H](C)[C@H](O)C(=O)N[C@H](C(=O)N[C@@H](CC(C)C)C(=O)N[C@H](CCCN)C(=O)N[C@H](C(=O)N[C@H](C(=O)N[C@H](C(=O)N[C@H](CCCCN)C(=O)N[C@H](C(=O)N[C@H](C(=O)N[C@@H](CCCCN)C(=O)N[C@H](Cc1ccc(O)cc1)C(=O)N[C@@H](CC(C)C)C(=O)N[C@H](CO)C(C)C)C(C)C)C(C)C)C(C)C)[C@@H](C)CC)[C@@H](C)CC)C(C)C | 7 | 7 | 53.1 | 8.3 (≈ 5.19 µM) | 1 | > 128 | 4 | 1 | 1 | 1 | > 128 | 4 | 8 | 84
3 | C/C=C(/NC(=O)[C@@H](O)[C@@H](C)CC)C(=O)N[C@@H](CC(C)C)C(=O)N[C@H](CCCN)C(=O)N[C@H](C(=O)N[C@H](C(=O)N[C@H](C(=O)N[C@H](CCCCN)C(=O)N[C@H](C(=O)N[C@H](C(=O)N[C@@H](CCCCN)C(=O)N[C@H](Cc1ccc(O)cc1)C(=O)N[C@@H](CC(C)C)C(=O)N[C@H](CO)C(C)C)C(C)C)[C@@H](C)CC)C(C)C)[C@@H](C)CC)[C@@H](C)CC | 11 | 12 | 55 | 6.5 (≈ 4.07 µM) | 1 | 64 | 2 | 0.5 | 2 | 1 | 32 | 2 | 8 | 89.9
4 | CC[C@H](NC(=O)[C@@H](O)[C@@H](C)CC)C(=O)N[C@@H](CC(C)C)C(=O)N[C@H](CCCN)C(=O)N[C@H](C(=O)N[C@H](C(=O)N[C@H](C(=O)N[C@H](CCCCN)C(=O)N[C@H](C(=O)N[C@H](C(=O)N[C@@H](CCCCN)C(=O)N[C@H](Cc1ccc(O)cc1)C(=O)N[C@@H](CC(C)C)C(=O)N[C@H](C(N)=O)C(C)C)C(C)C)C(C)C)C(C)C)[C@@H](C)CC)[C@@H](C)CC | 7 | 7 | 23.3 | 11.3 (≈ 7.07 µM) | 2 | > 128 | 64 | 2 | 2 | 2 | > 128 | 8 | 16 | 38.2
5 | CC[C@H](NC(=O)[C@@H](NC(C)=O)[C@@H](C)CC)C(=O)N[C@@H](CC(C)C)C(=O)N[C@H](CCCN)C(=O)N[C@H](C(=O)N[C@H](C(=O)N[C@H](C(=O)N[C@H](CCCCN)C(=O)N[C@H](C(=O)N[C@H](C(=O)N[C@@H](CCCCN)C(=O)N[C@H](Cc1ccc(O)cc1)C(=O)N[C@@H](CC(C)C)C(=O)N[C@H](CO)C(C)C)C(C)C)C(C)C)C(C)C)[C@@H](C)CC)[C@@H](C)CC | 7 | 7 | 23.3 | 17.6 (≈ 10.8 µM) | 2 | > 128 | 32 | 4 | 2 | 2 | > 128 | 2 | 16 | 38.2
